High-throughput results as filed in PubChem.
Compounds with a hit are over-represented: about 3.5% of the library has one in this group of screens.
MrgX1 ag = agonists of human MrgX1 receptor, primary screen, HEK293 cells, Fluo-4 calcium flux; Fluo-4 calcium fluorescence, agonist mode; hits give high values; B-score at 10 µM; actives 0.44% (n = 310,000);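 active means calcium response B-score plate-corrected fluorescence ratio at least 3 library SD, with starting fluorescence B-score inside 5 SD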
Target sequence (Q96LB2 whole entry, looked up): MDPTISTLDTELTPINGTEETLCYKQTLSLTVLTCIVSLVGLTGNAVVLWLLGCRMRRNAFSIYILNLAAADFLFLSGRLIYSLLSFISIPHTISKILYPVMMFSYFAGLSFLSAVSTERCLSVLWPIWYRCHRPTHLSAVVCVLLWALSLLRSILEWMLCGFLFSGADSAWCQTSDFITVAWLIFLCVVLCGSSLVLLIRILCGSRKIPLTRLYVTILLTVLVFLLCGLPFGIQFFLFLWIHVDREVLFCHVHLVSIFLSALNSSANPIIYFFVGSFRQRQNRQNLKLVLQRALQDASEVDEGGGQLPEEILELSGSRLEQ
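Material: MrgX1-expressing HEK293 cells / Dosing: compound as first of three additions / Incubation: overnight seeding, then 1 h dark dye loading / Signal: Fluo-4 NW calcium fluorescence / Evaluation: B-scored fluorescence response ratio / Benchmarks: positive and negative control wells on each plate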
RGS4 pot = RGS4 potentiators or activators, primary screen, cell-based, HEK293 M3R inducible RGS4, calcium flux; carbachol calcium flux Fluo4; hits give low values; B-score at 10 µM; actives 0.92% (n = 310,000); AID 463111, 2010;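 active means B-score of the integrated calcium signal more than 4 SD below the library mean, with starting fluorescence not abnormally high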;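 further: negative B-score means reduced calcium response which marks RGS4 activation or potentiation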
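Assay system: Inducible-RGS4 HEK293 cells carrying M3 receptor | Schedule: Compound preincubation 20 min at room temperature before agonist | Signal: Kinetic calcium fluorescence imaging with Fluo4-AM dye, 2 µM | Read-out basis: B score from integrated fluorescence ratio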
MrgX1 antagonist = antagonists of human MrgX1 receptor, primary screen, HEK293 cells, Fluo-4 calcium flux; B-score at 10 µM; Mas-related G-protein coupled receptor member X1 (Homo sapiens), Q96LB2; actives 1.3% (n = 310,000); BAM8-22 antagonism; hits give low values;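 active means calcium-response B-score plate-corrected more than 3 library SD below zero, starting fluorescence within 5 deviations, no agonist response on first addition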;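 further: peak minus trough fluorescence over baseline after final BAM8-22 challenge near maximal dose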
MrgX1 allo act = positive allosteric modulators of MrgX1, primary screen, HEK293 cells, Fluo-4 calcium flux; FDSS; hits give high values; B-score at 10 µM; actives 0.63% (n = 310,000);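 active means plate-corrected calcium response at least 3 library SD above typical, normal starting fluorescence, not activating the receptor alone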;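 further: compound read alongside a low EC10 to EC30 dose of BAM8-22 agonist; peak minus trough fluorescence over baseline measured at the second addition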
RGS4 block = RGS4 inhibitors, primary screen, cell-based, HEK293 M3R inducible RGS4, calcium flux. Regulator of G-protein signaling 4 (Homo sapiens), P49798. Fluo-4 calcium flux; hits give high values; triggered by carbachol at its EC20. B-score at 10 µM. actives 0.45% (n = 310,000). AID 463165, 2010;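 active means B-score, a plate-corrected calcium signal, over three deviations above library mean, with baseline fluorescence within five deviations of library mean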;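 further: RGS4 expression induced by doxycycline in cells with stable M3 receptor; B-score is computed from the integrated fluorescence ratio over baseline after carbachol; higher B-score means a larger calcium signal and so more RGS4 inhibition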
Target sequence (P49798 whole entry, looked up): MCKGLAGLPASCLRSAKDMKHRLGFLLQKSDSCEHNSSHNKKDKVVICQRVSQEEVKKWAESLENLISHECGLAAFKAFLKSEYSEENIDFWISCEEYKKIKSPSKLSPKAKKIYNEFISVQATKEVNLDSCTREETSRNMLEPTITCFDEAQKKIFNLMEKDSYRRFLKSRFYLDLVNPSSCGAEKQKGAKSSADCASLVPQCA
RGS4 block valid = enhanced carbachol calcium response, M3R/RGS4 cells, RGS4 inhibitor project, cell-based, validation screen, HEK293 M3R/RGS4, calcium flux | carbachol calcium Fluo-4 fluorescence; carbachol added at its EC20; 0 = buffer wells, 100 = carbachol control | calcium response, % at 10 µM | shares compounds with RGS4 block | actives 65% (n = 1,700);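 active means duplicate-averaged calcium response above the buffer-only control mean plus 5 SD of those controls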;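 further: integrated fluorescence ratio F max minus min over baseline F0; higher response in RGS4-induced cells means RGS4 inhibition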
M3R Ca ctr = carbachol calcium response in non-induced M3R cells, confirmation, counter-screen for RGS4 inhibitor project, cell-based, HEK293 M3R. shares compounds with RGS4 block. carbachol calcium Fluo-4; submaximal (EC20) carbachol stimulus; buffer wells 0%, carbachol control wells 100%. activity (percent), % at 10 µM. actives 20% (n = 1,900); call rule not given here;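 further: RGS4 induction absent so cells express M3R without RGS4; higher means more calcium signal and flags a non-specific hit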
M3R basal Ca ctr = signal in non-induced cells without carbachol, RGS4 inhibitor counter-screen | AID 493001 | actives 22% (n = 1,900) | HEK293 M3R/RGS4 non-induced, Fluo-4 calcium, no carbachol; normalised: buffer wells 0%, carbachol wells 100% | shares compounds with RGS4 block | calcium response (agonist-mode artifact), % at 10 µM;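 active means duplicate-averaged calcium rise in uninduced cells above buffer wells' mean plus 5 SD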
Numbers without * were called inactive; i = inactive; x = not tested or not shown.

SMILES | MrgX1 ag | RGS4 pot | MrgX1 antagonist | MrgX1 allo act | RGS4 block | RGS4 block valid | M3R Ca ctr | M3R basal Ca ctr
COC(=O)c1ccccc1NC(=S)NC(=O)c1ccccc1 | i | i | i | i | i | x | x | x
COc1ccc2c(O)c(-c3c(C)cc(C)cc3C)c(=O)[nH]c2c1 | i | i | i | i | i | x | x | x
Cc1noc(C)c1CSCC(=O)Nc1ccccc1N1CCCCC1 | i | i | i | i | i | x | x | x
O=C(N/N=C/c1ccccc1)c1[nH]c2ccc(Br)cc2c1-c1ccccc1 | i | i | i | i | i | x | x | x
O=C(c1cc2ccccc2o1)N1CCN(C/C=C/c2ccccc2)CC1 | i | i | i | i | i | x | x | x
NC1=NC(=Nc2ccc(Cl)cc2)c2ccccc21 | i | i | i | i | 7.96* | 8.0%* | i | i
Cc1ccc(CN2C(=O)N/C(=C\c3ccc(N4CCOCC4)cc3)C2=O)cc1 | i | i | i | i | i | x | x | x
Cc1ccccc1NC(=O)Cc1nc(COC(=O)c2ccc(O)cc2O)cs1 | i | i | i | i | i | x | x | x
CC1CCN(C(=O)COc2ncnc3ccccc23)CC1 | i | i | i | i | i | x | x | x
c1csc(C2Nc3cccc4cccc(c34)N2)c1 | i | i | i | i | 6.13* | i | i | i
O=C(NNc1nc(=O)c2cccnc2s1)c1ccccc1O | i | i | i | i | 5.17* | 18.5%* | i | i
CSc1ccccc1C(=O)N1CCCC(CCC(=O)NCc2ccc(F)c(F)c2)C1 (configuration not stated) | i | i | i | i | i | x | x | x
Oc1ccc(-c2n[nH]c(C(F)(F)F)c2-c2ccccc2)c(O)c1 | i | i | i | i | 25.1* | 48.5%* | 46.5%* | i
CN(C)CC#CCC(O)(c1ccccc1)c1ccccc1 | i | i | i | i | i | x | x | x
O=c1oc2ccccc2c(O)c1/C=C1\C=Nc2ccccc21 | i | i | i | i | 21.9* | 65.5%* | i | 47.5%*
O=S(=O)(/N=C(/Sc1ccccc1)c1ccccc1)c1ccccc1 | i | i | i | i | 13* | 15.5%* | i | 21.5%*
COCCOC(=O)/C(=C/c1ccc(OC(=O)c2ccccc2)cc1)C(C)=O | 31.5* | i | i | i | 14.7* | 82.5%* | i | 16.5%*
COc1cccc(/C=C2/C(=O)NN(c3ccc(C)c(C)c3)C2=O)c1 | i | i | i | i | 15.4* | 9.5%* | i | i
NS(=O)(=O)c1cccc(NC(=O)COC(=O)c2cc(-c3ccc(Cl)cc3)nc3ccccc23)c1 | i | i | i | i | 5.58* | 14.5%* | i | i
CC1(C)CC(=O)C(=Cc2cn(-c3ccccc3)nc2-c2ccccc2)C(=O)C1 | i | i | i | i | i | i | i | i
Oc1[nH]c2ccc(Br)cc2c1N=NC(=S)Nc1ccc(F)cc1 | i | i | i | i | 7.28* | 11.5%* | i | i
COc1cccc(N2CCN(C(=O)Nc3ccccc3Cl)CC2)c1 | i | i | i | i | i | x | x | x
COC(=O)C1CCN(Cc2cc(=O)oc3cc(OC)ccc23)CC1 | i | i | i | i | 4.79* | 21.0%* | i | i
O=C(NCc1ccc(CNC(=O)c2ccco2)cc1)c1ccco1 | i | i | i | i | i | x | x | x
Cc1ncc(CO)c(/C=N/NC(=O)c2ccc(O)cc2)c1O | i | i | i | i | i | x | i | 8.0%*
SMILES | MrgX1 ag | RGS4 pot | MrgX1 antagonist | MrgX1 allo act | RGS4 block | RGS4 block valid | M3R Ca ctr | M3R basal Ca ctr
Cc1ccc(Cc2cc(-c3ccc(C)cc3)n[nH]c2=O)cc1 | i | i | i | i | i | x | i | i
CCN1C(=O)/C(=C\c2ccncc2)SC1=Nc1ccc(C)c(C)c1 | i | i | i | i | 8.16* | 30.5%* | i | i
O=C1N/C(=N\S(=O)(=O)c2ccccc2)S/C1=C\c1cc([N+](=O)[O-])ccc1O | i | i | i | i | i | x | x | x
Cc1cc(C)c(C(N)=O)c(Nc2cccc(Cl)c2)n1 | i | i | i | i | i | x | x | x
CN1CCc2c(sc(NC(=O)Cc3ccccc3)c2C(N)=O)C1 | i | i | i | i | i | x | x | x
CC(C)(C)c1ccc(-c2nc(NCc3cccnc3)c3ccccc3n2)cc1 | i | i | i | i | 8.63* | 18.0%* | i | i
COc1ccc(/C=C/C(=O)c2ccc3c(c2)OCCO3)cc1[N+](=O)[O-] | i | i | i | i | 8.06* | 6.0%* | i | i
CCCCC1=CC2=C(c3ccco3)C(=O)C(C)(OC(=O)c3ccc(OC)cc3)C(=O)C2=CN1CCc1ccccn1 (configuration not stated) | i | i | i | i | i | x | 48.0%* | i
O=C(NC(=S)N1CCCCC1c1cccnc1)c1ccc(Br)cc1 (configuration not stated) | i | i | i | i | i | x | x | x
